Measured values reported in ChEMBL document CHEMBL1129554, “6-Substituted and 5,6-disubstituted derivatives of uridine: stereoselective synthesis, interaction with uridine phosphorylase, and in vitro antitumor activity” (J Med Chem, 1996).
≈ marks a conversion by molar mass, not a printed value.

Columns and labels:
[1] = tested on: PHA-Ly; experiment: IIn vitro antitumor activity in PHA-Ly cell lines; type: functional, cell-based; conditions: Homo sapiens
Method in brief: (§1)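 Cytotoxicity was measured as inhibition of [¹⁴C]-L-leucine incorporation into protein. Triplicate cultures held 2 × 10⁴ cells/well, or 10⁵ PHA-stimulated peripheral blood lymphocytes, in RPMI 1640 with 10% FCS, 5% CO₂, 37 °C. Label (0.5 µCi/mL) was present for the final 24 h of a 3-day culture (4 days for PHA-Ly). Protein was precipitated with perchloric acid and counted. IC50 (µg/mL) was taken from dose-response curves.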

[2] = Catalytical constant (Vmax) was evaluated; type: ADME
Method in brief: (§2)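 Homogeneous E. coli uridine phosphorylase in 50 mM phosphate buffer at 37 °C. pH 6 was used for 5-fluoro analogues and pH 7.5 for the others, so the neutral form predominates. Phosphorolysis was followed spectrophotometrically as the decrease in absorbance, 285 nm for 5-fluoro and 280 nm for the rest. Initial rates were taken over 20 s. Apparent Km and Vmax came from a Wilkinson fit, and efficacy = Vmax/Km.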

[3] = Efficacy was determined as ratio of Vmax to that of Km; type: ADME; method in brief: as §2
[4] = Catalytical constant (app Km)of the compound was evaluated at pH 6; type: ADME; conditions: read-out: Km app; method in brief: as §2
[5] = tested on: U-937; experiment: In vitro antitumor activity in U-937 cell lines; type: functional, cell-based; conditions: Homo sapiens; method in brief: as §1
[6] = tested on: MOLT-3; experiment: In vitro antitumor activity in MOLT-3 cell lines; type: functional, cell-based; conditions: Homo sapiens; method in brief: as §1
[7] = tested on: K562; experiment: In vitro antitumor activity in K-562 cell lines; type: functional, cell-based; conditions: Homo sapiens; method in brief: as §1
[8] = tested on: IM-9; experiment: In vitro antitumor activity in IM-9 cell lines; type: functional, cell-based; conditions: Homo sapiens; method in brief: as §1
[9] = Catalytical constant (app Km)of the compound was evaluated at pH 7.5; type: ADME; conditions: read-out: Km app; method in brief: as §2

| Structure (SMILES) | IC50 [1] [µg/mL] | Vmax [2] | Efficacy [3] | Km [4] [mM] | IC50 [5] [µg/mL] | IC50 [6] [µg/mL] | IC50 [7] [µg/mL] | IC50 [8] [µg/mL] | Km [9] [µM] |
| --- | --- | --- | --- | --- | --- | --- | --- | --- | --- |
| O=c1[nH]c(=O)n([C@@H]2O[C@H](CO)[C@@H](O)[C@H]2O)c(CF)c1F | 4.5 (≈ 15.3 µM) | 57 uM min-1 (mg of protein)-1 | 0.06 | 0.979 | 3.7 (≈ 12.6 µM) | 3.5 (≈ 11.9 µM) | > 10 | > 10 | – |
| CCCc1cc(=O)[nH]c(=O)n1C1O[C@H](CO)[C@@H](O)[C@H]1O (some centres undefined) | – | 40 uM min-1 (mg of protein)-1 | 0.03 | – | – | – | – | – | 1150 |
| O=c1cc(CF)n(C2O[C@H](CO)[C@@H](O)[C@H]2O)c(=O)[nH]1 (some centres undefined) | > 10 | 297 uM min-1 (mg of protein)-1 | 0.99 | – | > 10 | > 10 | > 10 | 9.9 (≈ 35.8 µM) | 300 |
| O=c1[nH]c(=O)n(C2O[C@H](CO)[C@@H](O)[C@H]2O)c(CO)c1F (some centres undefined) | 2.8 (≈ 9.58 µM) | 370 uM min-1 (mg of protein)-1 | 0.09 | 4 | 3.7 (≈ 12.7 µM) | 1.2 (≈ 4.11 µM) | 4.9 (≈ 16.8 µM) | 3 (≈ 10.3 µM) | – |
| O=c1cc(CO)n(C2O[C@H](CO)[C@@H](O)[C@H]2O)c(=O)[nH]1 (some centres undefined) | 98 (≈ 357 µM) | 254 uM min-1 (mg of protein)-1 | 0.53 | – | > 10 | > 10 | > 10 | > 10 | 476 |
| CCc1cc(=O)[nH]c(=O)n1C1O[C@H](CO)[C@@H](O)[C@H]1O (some centres undefined) | – | 175 uM min-1 (mg of protein)-1 | 0.15 | – | – | – | – | – | 1200 |
| Cc1c(F)c(=O)[nH]c(=O)n1C1O[C@H](CO)[C@@H](O)[C@H]1O (some centres undefined) | > 10 | 67 uM min-1 (mg of protein)-1 | 0.05 | 1.35 | > 10 | > 10 | > 10 | > 10 | – |
| O=c1[nH]c(=O)n([C@@H]2O[C@H](CO)[C@@H](O)[C@H]2O)cc1F [5-FLUOROURIDINE] | < 0.1 | 323 uM min-1 (mg of protein)-1 | 2.1 | 0.152 | < 0.01 | < 0.01 | 0.026 (≈ 0.0992 µM) | < 0.01 | – |
| O=c1[nH]cc(F)c(=O)[nH]1 [FLUOROURACIL] | 1.4 (≈ 10.8 µM) | – | – | – | 0.5 (≈ 3.84 µM) | 1.2 (≈ 9.23 µM) | 4.3 (≈ 33.1 µM) | 0.34 (≈ 2.61 µM) | – |
